# Results taken from ChEMBL document CHEMBL1125351, “Isobenzofurans as conformationally constrained miconazole analogues with improved antifungal potency” (1992).
# Experiments:
# Cricetinae gen. sp. [1] = assay: Inhibition of Vaginal Candida (C-60 strain) infection in Hamsters, estimated as Percent Area under curve at 0.05 % concentration after 8 days of administration; assay type: functional, Cricetulus griseus
# Method in brief: (§1)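 Hamster vaginal C. albicans infection (strains C43 or C60; 10 animals per compound). From day 5 post-infection, a cotton pellet holding 0.15 mL of 0.05% or 0.01% (w/w) compound in EtOH–PEG 400–glycerol (10:45:45) was inserted once daily for 4 or 8 days. Vaginal swabs were filtered and the filters cultured on SDA at 37 °C for 48 h. Read-out was the area under the % negative cultures versus time curve.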
# Cavia porcellus [2] = assay: In vivo inhibition of topical Trichophyton infection in Guinea Pig during drug administration; assay type: functional
# Method in brief: (§2)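 Guinea pigs (5 per compound) infected with T. mentagrophytes D24 by swabbing a homogenate onto shaven, abraded skin. From day 4 post-infection, 0.25% (w/v) compound in EtOH–PEG 400–glycerol (10:45:45) was rubbed in topically twice daily for 10 days. Hair samples were cultured on SDA at 27 °C for up to 16 days. Read-outs were the % negative cultures and the day each animal became culture-negative.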
# Cavia porcellus [3] = assay: In vivo inhibition of topical Trichophyton infection in Guinea Pig after drug administration; assay type: functional; method in brief: as §2
# Cavia porcellus [4] = species on record: Cavia porcellus; assay: Lession score which is determined as number of animals minus days to become negative; assay type: functional; method in brief: as §2
# Candida albicans [5] = assay: Minimum inhibitory concentration against Candida albicans using eagles minimum essential medium (EMEM); assay type: functional
# Method in brief: (§3)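 Candida MICs in Eagle's minimum essential medium, pH 7.0. Compounds in DMSO or ethanol were serially diluted in medium, inoculated and incubated at 37 °C under CO₂. […] The summary value is the geometric mean of the MICs across strains.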
# Trichophyton benhamiae = assay: Minimum inhibitory concentration against Trichophyton mentagrophytes at a pH of 5.7 using SDB medium; assay type: functional, Arthroderma benhamiae
# Method in brief: (§4)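 Dermatophyte isolates tested by serial broth dilution in SDB, pH 5.7. Compound stocks in DMSO or ethanol, incubated at 27 °C, and growth read visually at 72 h. MIC is the lowest concentration with no visible growth. The summary value is the geometric mean of the MICs across the organisms.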
# Candida albicans [6] = assay: Minimum inhibitory concentration against Candida stellatoidea at a pH of 5.7 using SDB medium; assay type: functional
# Method in brief: (§5)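 Broth dilution in Sabouraud dextrose broth, pH 5.7. Compounds dissolved in DMSO or ethanol, serially diluted in medium, inoculated and incubated at 27 °C. Wells read visually at 48 h. MIC is the lowest concentration giving complete growth inhibition.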
# Nannizzia gypsea = assay: Minimum inhibitory concentration against Microsporum gypseum at a pH of 5.7 using SDB medium; assay type: functional; method in brief: as §4
# Candida = assay: Compound is evaluated for geometric mean of MIC values of Candida species; assay type: functional; parameters: unit not given beside the values
# Microsporum canis = assay: Minimum inhibitory concentration against Microsporum canis at a pH of 5.7 using SDB medium; assay type: functional; method in brief: as §4
# Candida tropicalis [7] = assay: Minimum inhibitory concentration against Candida tropicalis at a pH of 5.7 using SDB medium; assay type: functional; method in brief: as §5
# Candida tropicalis [8] = assay: Minimum inhibitory concentration against Candida tropicalis using eagles minimum essential medium (EMEM); assay type: functional; method in brief: as §3
# Cricetinae gen. sp. [9] = assay: Inhibition of Vaginal Candida (C-43 strain) infection in Hamsters, estimated as Percent Area under curve at 0.05 % concentration after 8 days of administration; assay type: functional, Cricetulus griseus; method in brief: as §1
# Arthrodermataceae = assay: Compound is evaluated for geometric mean of MIC values of dermatophytes; assay type: functional; parameters: unit not given beside the values; method in brief: as §4
# Candida parapsilosis = assay: Minimum inhibitory concentration against Candida parapsilosis at a pH of 5.7 using SDB medium; assay type: functional; settings: Lodderomyces parapsilosis; method in brief: as §5
# Trichophyton rubrum = assay: Minimum inhibitory concentration against Trichophyton rubrum at a pH of 5.7 using SDB medium; assay type: functional; method in brief: as §4
# Candida albicans [10] = assay: Minimum inhibitory concentration against Candida albicans at a pH of 5.7 using SDB medium; assay type: functional; method in brief: as §5
# Candida albicans [11] = assay: Minimum inhibitory concentration against Candida stellatoidea using eagles minimum essential medium (EMEM); assay type: functional; method in brief: as §3
# [12] = Geometric mean for the above three species of Candida, tested in EMEM medium; assay type: functional; method in brief: as §3
# Epidermophyton floccosum = assay: Minimum inhibitory concentration against Epidermophyton floccosum at a pH of 5.7 using SDB medium; assay type: functional; method in brief: as §4
# Cricetinae gen. sp. [13] = assay: Inhibition of Vaginal Candida (C-60 strain) infection in Hamsters, estimated as Percent Area under curve at 0.05 % concentration after 4 days of administration; assay type: functional, Cricetulus griseus; method in brief: as §1
# Cricetinae gen. sp. [14] = assay: Inhibition of Vaginal Candida (C-60 strain) infection in Hamsters, estimated as Percent Area under curve at 0.01 % concentration after 4 days of administration; assay type: functional, Cricetulus griseus; method in brief: as §1
Compound,MIC (Candida albicans [5]),MIC (Trichophyton benhamiae),MIC (Candida albicans [6]),MIC (Nannizzia gypsea),MIC (Microsporum canis),MIC (Candida tropicalis [7]),MIC (Candida tropicalis [8]),MIC (Candida parapsilosis),MIC (Trichophyton rubrum),MIC (Candida albicans [10]),MIC (Candida albicans [11]),MIC (Epidermophyton floccosum),Geometric mean (Candida),Geometric mean (Arthrodermataceae),Geometric mean [12],also measured
Clc1ccccc1C(c1ccccc1)(c1ccccc1)n1ccnc1 [CLOTRIMAZOLE],–,–,–,–,–,–,–,–,–,–,–,–,–,–,–,Inhibition (Cricetinae gen. sp. [1]): 34%; Culture negative (Cavia porcellus [2]): 75%; Culture negative (Cavia porcellus [3]): 87%; Lesion score (Cavia porcellus [4]): 5
Clc1ccc(C2(Cn3ccnc3)OCc3c(Cl)cc(Cl)cc32)c(Cl)c1 (stereo not given),2 µg/mL,8 µg/mL,4 µg/mL,16 µg/mL,8 µg/mL,8 µg/mL,2 µg/mL,4 µg/mL,8 µg/mL,8 µg/mL,2 µg/mL,–,4.9,9.5,2,Inhibition (Cricetinae gen. sp. [9]): <30%
OC1OC(Cn2cncn2)(c2ccc(Cl)cc2)c2ccccc21 (stereo not given),–,> 64 µg/mL,> 64 µg/mL,> 64 µg/mL,> 64 µg/mL,> 64 µg/mL,–,32 µg/mL,64 µg/mL,> 64 µg/mL,–,8 µg/mL,–,>54,–,–
Clc1ccc(CC2(Cn3ccnc3)OCc3ccccc32)cc1 (stereo not given),0.25 µg/mL,8 µg/mL,> 64 µg/mL,32 µg/mL,4 µg/mL,> 64 µg/mL,0.25 µg/mL,4 µg/mL,8 µg/mL,> 64 µg/mL,0.25 µg/mL,0.25 µg/mL,>78,4.6,0.25,–
Clc1ccc(C2(Cn3cncn3)OCc3ccccc32)cc1 (stereo not given),< 0.031 µg/mL,1 µg/mL,32 µg/mL,4 µg/mL,1 µg/mL,64 µg/mL,< 0.031 µg/mL,1 µg/mL,1 µg/mL,64 µg/mL,< 0.031 µg/mL,< 0.031 µg/mL,16,<0.57,< 0.02,–
Clc1ccc(C2(Cn3ccnc3)OCc3ccc(Cl)cc32)c(Cl)c1 (stereo not given),< 0.031 µg/mL,0.5 µg/mL,64 µg/mL,–,0.5 µg/mL,8 µg/mL,1 µg/mL,< 0.031 µg/mL,8 µg/mL,64 µg/mL,< 0.031 µg/mL,–,<15,1.3,< 0.031,Inhibition (Cricetinae gen. sp. [13]): 64%; Inhibition (Cricetinae gen. sp. [14]): 26%

# More lines, main results first:
MIC (Candida albicans [5]),MIC (Trichophyton benhamiae),MIC (Candida albicans [6]),MIC (Nannizzia gypsea),MIC (Microsporum canis),MIC (Candida tropicalis [7]),MIC (Candida tropicalis [8]),MIC (Candida parapsilosis),MIC (Trichophyton rubrum),MIC (Candida albicans [10]),MIC (Candida albicans [11]),MIC (Epidermophyton floccosum),Compound,Geometric mean (Candida),Geometric mean (Arthrodermataceae),Geometric mean [12],also measured
0.25 µg/mL,< 0.031 µg/mL,16 µg/mL,8 µg/mL,1 µg/mL,32 µg/mL,0.063 µg/mL,< 0.031 µg/mL,< 0.031 µg/mL,32 µg/mL,0.125 µg/mL,< 0.031 µg/mL,c1ccc(-c2ccc(C3(Cn4ccnc4)OCc4ccccc43)cc2)cc1 (stereo not given),7.2,–,0.16,–
< 0.031 µg/mL,0.5 µg/mL,> 64 µg/mL,–,2 µg/mL,64 µg/mL,< 0.031 µg/mL,0.25 µg/mL,16 µg/mL,> 64 µg/mL,< 0.031 µg/mL,–,Fc1ccc(C2(Cn3ccnc3)OCc3ccccc32)c(F)c1 (stereo not given),48,2.5,< 0.02,Inhibition (Cricetinae gen. sp. [13]): 88%; Inhibition (Cricetinae gen. sp. [14]): 69%
< 0.031 µg/mL,< 0.031 µg/mL,32 µg/mL,0.5 µg/mL,< 0.031 µg/mL,32 µg/mL,< 0.031 µg/mL,< 0.031 µg/mL,< 0.031 µg/mL,32 µg/mL,< 0.031 µg/mL,0.063 µg/mL,Clc1ccc(C2(Cn3ccnc3)OCc3ccccc32)c(Cl)c1 (stereo not given),7.2,<0.04,< 0.02,Inhibition (Cricetinae gen. sp. [13]): 94%; Inhibition (Cricetinae gen. sp. [14]): 78%
0.25 µg/mL,16 µg/mL,64 µg/mL,64 µg/mL,16 µg/mL,64 µg/mL,0.125 µg/mL,8 µg/mL,16 µg/mL,64 µg/mL,0.25 µg/mL,< 0.031 µg/mL,c1ccc(C2(Cn3ccnc3)OCc3ccccc32)cc1 (stereo not given),48,<5.2,0.2,–
< 0.031 µg/mL,0.125 µg/mL,64 µg/mL,1 µg/mL,1 µg/mL,64 µg/mL,< 0.031 µg/mL,2 µg/mL,0.25 µg/mL,64 µg/mL,< 0.031 µg/mL,< 0.031 µg/mL,Clc1ccc(C2(Cn3ccnc3)OCCc3ccccc32)cc1 (stereo not given),51,<0.22,< 0.02,–
